Data set [1] concerns the target Delta-type opioid receptor (Rattus norvegicus, UniProt P33533). The experiment in a line: Displacement of […] from delta opioid receptor in rat brain membrane. It is filed as cell membranes.
Data set [2] relates to Caco-2. The data set can be described thus: (§1) Metabolic stability assessed as half life in human Caco-2 cell homogenate. The note with it: Caco-2. It counts as ADME, Colon.
Data set [3] deals with Caco-2. The experiment in a line: (§2) Apparent permeability from apical to basolateral side of the human Caco-2 membrane. It counts as ADME, cell-based. Background: Passage across Caco-2 layers is used to estimate intestinal permeability.
In data set [4] the target is T1, Mu-type opioid receptor (Homo sapiens, UniProt P35372). The experiment in a line: Displacement of [3H]DAMGO from mu opioid receptor in human SHSY5Y cells. It is filed as cell-based, SH-SY5Y. The gist of the method: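 Intact SH-SY5Y cells in 24-well plates were pre-incubated in binding buffer (50 mM Tris pH 7.4, 2% BSA). Incubated with 100 pM [3H]DAMGO plus unlabelled competitor (7 concentrations, 10 pM-1 μM) for 60 min at 37°C. Nonspecific binding defined with 1 μM DAMGO. Cells washed, dissolved in 1 M NaOH and counted by scintillation. Triplicates on at least three plates; Ki from one-site competition fits.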
A general note: Displacement assays read how much labelled ligand stays bound in the presence of the test substance.

Data set [5] concerns the target Mu-type opioid receptor (Rattus norvegicus, UniProt P33535). The data set can be described thus: Displacement of [3H]DAMGO from mu opioid receptor in rat brain membrane. It counts as cell membranes.
Data set [6] deals with T1, Mu-type opioid receptor. The data set can be described thus: Agonist activity at mu opioid receptor in human SHSY5Y cells assessed as inhibition of forskolin-stimulated cAMP production. It counts as functional, cell-based, SH-SY5Y. The method, boiled down:
(§3)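 SH-SY5Y cells (endogenous mu and delta opioid receptors, passages 10-20) grown in 96-well plates to 80% confluence. Peptides applied in DMEM with 30 μM forskolin for 30 min at 37°C. Lysed cells read by cAMP enzyme immunoassay (TMB, 450 nm) against a 0-3.2 pmol standard curve, expressed relative to the maximal forskolin response. Three experiments in triplicate; IC50 from concentration-response curves.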

Data set [7] can be described thus: as §1. As to conditions: Caco-2 cell homogenate. It counts as ADME, Colon.
In data set [8] the target is T1, Mu-type opioid receptor. The experiment in a line: Agonist activity at mu opioid receptor in human SHSY5Y cells assessed as inhibition of forskolin-stimulated cAMP production at 100 nM. It counts as functional, cell-based. Set-up: scale not given: the % may be the effect or the level left. The note with it: SH-SY5Y. The method, boiled down:
as §3

Data set [9] in a line: as §2. It is filed as ADME, cell-based.
The next data set is filed under the species Rattus norvegicus. The experiment in a line: Selectivity for rat mu opioid receptor over rat delta opioid receptor. The method, boiled down:
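Ratio Kiδ/Kiμ, with both Ki values from competitive displacement binding on prepared rat brain P2 synaptosome membranes. The μ site was labelled with [3H]DAMGO. Ki values are given as mean ± SE, n = 3-4.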

*1 amine or outer side, *2 acyl side, *3 side chain or, on linkers, in order; H or OH if unused. Where a SMILES comes first, the peptide text is derived from it. [ ]: non-standard residue; d: D form. The star is where a group is joined. ξ: configuration not given here. NH(β-D-Glc) = OC[C@H]1O[C@@H](N*)[C@H](O)[C@@H](O)[C@@H]1O; X1 = NC(=O)[C@H]1O[C@@H](N*)[C@H](O)[C@@H](O)[C@@H]1O; ξGly(nC16H33) = CCCCCCCCCCCCCCCCC(N)C(=O)O; Dmt = Cc1cc(O)cc(C)c1C[C@H](N)C(=O)O; ξGly(decyl) = CCCCCCCCCCC(N)C(=O)O; Suc = O=C(CCC(=O)[*:2])[*:1]; ξAoc(2) = CCCCCCC(N)C(=O)O

Chain of Delta-type opioid receptor (P33533 whole entry): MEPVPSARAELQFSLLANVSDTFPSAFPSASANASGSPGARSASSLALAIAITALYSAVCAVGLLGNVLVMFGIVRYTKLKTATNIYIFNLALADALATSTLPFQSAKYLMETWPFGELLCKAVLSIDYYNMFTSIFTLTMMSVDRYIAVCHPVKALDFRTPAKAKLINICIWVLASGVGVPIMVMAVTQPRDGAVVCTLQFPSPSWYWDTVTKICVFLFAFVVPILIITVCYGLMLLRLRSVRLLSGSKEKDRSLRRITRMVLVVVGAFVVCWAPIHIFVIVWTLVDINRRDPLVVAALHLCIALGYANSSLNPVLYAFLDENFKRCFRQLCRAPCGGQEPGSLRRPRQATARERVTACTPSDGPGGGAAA
T1 sequence (P35372 whole entry): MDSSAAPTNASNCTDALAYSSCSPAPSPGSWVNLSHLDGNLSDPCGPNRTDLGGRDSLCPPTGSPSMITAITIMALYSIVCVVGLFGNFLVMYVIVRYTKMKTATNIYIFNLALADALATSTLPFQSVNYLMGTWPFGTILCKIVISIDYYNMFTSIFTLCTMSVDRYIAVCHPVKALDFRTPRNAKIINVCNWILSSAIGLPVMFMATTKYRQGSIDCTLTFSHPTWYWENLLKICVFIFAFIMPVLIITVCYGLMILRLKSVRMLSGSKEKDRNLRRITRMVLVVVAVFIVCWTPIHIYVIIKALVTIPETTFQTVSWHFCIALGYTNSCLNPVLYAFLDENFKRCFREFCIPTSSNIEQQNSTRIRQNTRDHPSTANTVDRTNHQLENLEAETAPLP
Chain of Mu-type opioid receptor (Rattus norvegicus, UniProt P33535) (P33535 whole entry): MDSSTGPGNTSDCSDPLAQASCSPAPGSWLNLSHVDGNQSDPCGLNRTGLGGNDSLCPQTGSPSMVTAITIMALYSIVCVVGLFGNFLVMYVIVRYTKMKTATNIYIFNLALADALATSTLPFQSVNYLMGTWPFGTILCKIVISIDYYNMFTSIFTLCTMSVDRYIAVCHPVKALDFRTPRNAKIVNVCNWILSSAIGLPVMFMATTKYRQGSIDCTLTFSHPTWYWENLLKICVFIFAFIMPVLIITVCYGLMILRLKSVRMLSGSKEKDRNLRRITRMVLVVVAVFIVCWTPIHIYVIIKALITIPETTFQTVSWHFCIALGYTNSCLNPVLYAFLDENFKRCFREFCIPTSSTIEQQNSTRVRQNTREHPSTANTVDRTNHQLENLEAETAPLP

As to `Cc1cc(O)cc(C)c1C[C@H](N)C(=O)N1CCC[C@H]1C(=O)N[C@@H](Cc1c[nH]c2ccccc12)C(=O)N[C@@H](Cc1ccccc1)C(N)=O` (stereo in doubt; 13) [listing 1 of 2 here], the figures for the Ki (in data set [1]; on Mu-type opioid receptor [4]; on Mu-type opioid receptor [5]) were 5 nM, 0.059 nM and 0.067 nM, respectively. The t1/2 with Caco-2 [2] came out at 13.5 min. The Papp in the data set with Caco-2 [3] was determined as 5.04 ×10⁻⁷ cm/s. Further, the 50% inhibitory concentration (IC50) (usually the point on the concentration scale where inhibition reaches its midpoint) on Mu-type opioid receptor [6] turned out to be 0.43 nM.

As to `NC(=O)[C@H]1O[C@@H](NC(=O)[C@H](Cc2ccccc2)NC(=O)[C@H](Cc2c[nH]c3ccccc23)NC(=O)[C@@H]2CCCN2C(=O)[C@@H](N)Cc2ccc(O)cc2)[C@H](O)[C@@H](O)[C@@H]1O`, the half-life (as a rule, the time needed for the level to fall by half in the phase considered) in data set [7] came to 4.3 min. Besides, affinity at Mu-type opioid receptor [4] was put at a Ki of 151 nM. Further, on Mu-type opioid receptor [8], the Activity was 31.5%.

`NC(=O)[C@H](Cc1ccccc1)NC(=O)[C@H](Cc1c[nH]c2ccccc12)NC(=O)[C@@H]1CCCN1C(=O)[C@H](Cc1ccc(O)cc1)NC(=O)CCC(=O)N[C@@H]1O[C@H](CO)[C@@H](O)[C@H](O)[C@H]1O`: the Ki – broadly, a dissociation constant, usually derived from enzyme kinetics or from competition with a known ligand – in data set [1] is 6320 nM; at Mu-type opioid receptor [4] it was 115 nM; on Mu-type opioid receptor [5], 115 nM. In addition, in data set [7], the half-life was determined as 38 min. Further, the Papp A→B (as a rule, how fast a substance crosses the layer from the apical side) in data set [9] was 0.545 ×10⁻⁶ cm/s. The Ratio Ki in the data set listed under Rattus norvegicus was 55.

Turning to `CCCCCCC(N)C(=O)N[C@@H](Cc1c(C)cc(O)cc1C)C(=O)N1CCC[C@H]1C(=O)N[C@@H](Cc1c[nH]c2ccccc12)C(=O)N[C@@H](Cc1ccccc1)C(N)=O` (stereo partly drawn) (H-[ξAoc(2)][Dmt]PWF-NH2), at Mu-type opioid receptor [4], the affinity corresponds to a Ki of 0.081 nM. At Mu-type opioid receptor [8], the Activity came to 84.3%. For the same molecule, on Mu-type opioid receptor [6], the IC50 stood at 0.32 nM.

For `CCCCCCC(N)C(=O)N[C@@H](Cc1ccc(O)cc1)C(=O)N1CCC[C@H]1C(=O)N[C@@H](Cc1c[nH]c2ccccc12)C(=O)N[C@@H](Cc1ccccc1)C(=O)N[C@@H]1O[C@H](C(N)=O)[C@@H](O)[C@H](O)[C@H]1O` (stereo partly drawn) (H-[ξAoc(2)]YPWF-X1), in data set [7], the half-life is 75 min. Also, the Papp A→B in [9] was 1.62 ×10⁻⁶ cm/s. For the same molecule, the Ki on Mu-type opioid receptor [4] is 148 nM. In addition, the Activity at Mu-type opioid receptor [8] is 36.2%.

Regarding `Cc1cc(O)cc(C)c1C[C@H](N)C(=O)N1CCC[C@H]1C(=O)N[C@@H](Cc1c[nH]c2ccccc12)C(=O)N[C@@H](Cc1ccccc1)C(N)=O` (stereo in doubt; 13) [listing 2 of 2 here], the Ratio Ki in the data set filed under Rattus norvegicus is 75.

With `CCCCCC[C@H](N)C(=O)N[C@@H](Cc1ccc(O)cc1)C(=O)N1CCC[C@H]1C(=O)N[C@@H](Cc1c[nH]c2ccccc12)C(=O)N[C@@H](Cc1ccccc1)C(N)=O`, the half-life in [7] stood at 23.8 min. The molecule also had a Ki on Mu-type opioid receptor [4] of 3.02 nM.

Take `CCCCCCCCCCC(NC(=O)[C@H](Cc1ccccc1)NC(=O)[C@H](Cc1c[nH]c2ccccc12)NC(=O)[C@@H]1CCCN1C(=O)[C@@H](N)Cc1ccc(O)cc1)C(N)=O` (stereo partly drawn) (H-YPWF[ξGly(decyl)]-NH2): in data set [9], the Papp A→B is 0.416 ×10⁻⁶ cm/s.

For `CCCCCC[C@@H](N)C(=O)N[C@@H](Cc1ccc(O)cc1)C(=O)N1CCC[C@H]1C(=O)N[C@@H](Cc1c[nH]c2ccccc12)C(=O)N[C@@H](Cc1ccccc1)C(N)=O`, the half-life in [7] is 23.8 min. At Mu-type opioid receptor [4], this molecule registered a Ki of 2.92 nM.

Consider `CCCCCCCCCCCCCCCCC(N)C(=O)N[C@@H](Cc1ccc(O)cc1)C(=O)N1CCC[C@H]1C(=O)N[C@@H](Cc1c[nH]c2ccccc12)C(=O)N[C@@H](Cc1ccccc1)C(N)=O` (stereo partly drawn) (H-[ξGly(nC16H33)]YPWF-NH2), for which, on Mu-type opioid receptor [8], the Activity was 48.4%.

Consider `Cc1cc(O)cc(C)c1C[C@H](N)C(=O)N1CCC[C@H]1C(=O)N[C@@H](Cc1c[nH]c2ccccc12)C(=O)N[C@@H](Cc1ccccc1)C(N)=O` (stereo in doubt), for which, in the data set on Caco-2 [2], the t1/2 was determined as 5 min. The Papp with Caco-2 [3] is given as 0.196 ×10⁻⁷ cm/s.

For `CCCCCCC(N)C(=O)N[C@@H](Cc1ccc(O)cc1)C(=O)N1CCC[C@H]1C(=O)N[C@@H](Cc1c[nH]c2ccccc12)C(=O)N[C@@H](Cc1ccccc1)C(N)=O` (stereo partly drawn), the Ki was found to be 1760 nM in data set [1], 2.15 nM on Mu-type opioid receptor [4] and 2.86 nM at Mu-type opioid receptor [5]. Moreover, the half-life in data set [7] stood at 23.2 min. Further, the Papp A→B in [9] was 3.54 ×10⁻⁶ cm/s. The Ratio Ki in the data set filed under Rattus norvegicus stood at 614. Further, the Activity on Mu-type opioid receptor [8] was 65.4%. In addition, the IC50 on Mu-type opioid receptor [6] stood at 26.3 nM.

Take `NC(=O)[C@H](Cc1ccccc1)NC(=O)[C@H](Cc1c[nH]c2ccccc12)NC(=O)[C@@H]1CCCN1C(=O)[C@@H](N)Cc1ccc(O)cc1` [ENDOMORPHIN-1]: in [9], the apparent permeability from apical to basolateral (Papp A→B) was found to be 0.447 ×10⁻⁶ cm/s.

For the molecule `CCCCCCC(NC(=O)[C@H](Cc1ccccc1)NC(=O)[C@H](Cc1c[nH]c2ccccc12)NC(=O)[C@@H]1CCCN1C(=O)[C@H](Cc1ccc(O)cc1)NC(=O)CCC(=O)N[C@@H]1O[C@H](CO)[C@@H](O)[C@H](O)[C@H]1O)C(N)=O` (stereo partly drawn) ({NH(β-D-Glc)-Suc}-YPWF[ξAoc(2)]-NH2), the half-life in data set [7] is 33 min. For the same molecule, the Papp A→B in data set [9] is 1.14 ×10⁻⁶ cm/s. In addition, affinity on Mu-type opioid receptor [4] was put at a Ki of 266 nM.

On to `CCCCCCCCCCC(N)C(=O)N[C@@H](Cc1ccc(O)cc1)C(=O)N1CCC[C@H]1C(=O)N[C@@H](Cc1c[nH]c2ccccc12)C(=O)N[C@@H](Cc1ccccc1)C(N)=O` (stereo partly drawn) (H-[ξGly(decyl)]YPWF-NH2), for which the Ki worked out at 836 nM in data set [1], 15.4 nM at Mu-type opioid receptor [4] and 14.8 nM at Mu-type opioid receptor [5]. Moreover, the Papp A→B in data set [9] was determined as 1.24 ×10⁻⁶ cm/s. Besides, in the data set listed under Rattus norvegicus, the Ratio Ki came to 56. Further, the Activity on Mu-type opioid receptor [8] turned out to be 55.4%.

For `CCCCCCC(NC(=O)[C@H](Cc1ccccc1)NC(=O)[C@H](Cc1c[nH]c2ccccc12)NC(=O)[C@@H]1CCCN1C(=O)[C@@H](N)Cc1ccc(O)cc1)C(N)=O` (stereo partly drawn) (H-YPWF[ξAoc(2)]-NH2), the half-life in data set [7] turned out to be 3.5 min. In addition, in [9], the Papp A→B was 0.823 ×10⁻⁶ cm/s. Also, the affinity at Mu-type opioid receptor [4] corresponds to a Ki of 121 nM. For the same molecule, on Mu-type opioid receptor [8], the Activity was 15.9%.
